Bioassay records from PubChem BioAssay.
Most compounds without a hit are left out; they make up all but 0.91% or so of the library.
p97 ATPase inh: human p97 ATPase inhibition | recombinant p97 ATPase, Kinase-Glo ATP luminescence, 3 h | AID 1481 | P55072 | hit rate 0.42% among 220,000 | inhibition, % at 8 µM; in the data active = inhibition above about 15%;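 also: 0% = DMSO vehicle and 100% = wells lacking enzyme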
Target sequence (P55072 whole entry, looked up): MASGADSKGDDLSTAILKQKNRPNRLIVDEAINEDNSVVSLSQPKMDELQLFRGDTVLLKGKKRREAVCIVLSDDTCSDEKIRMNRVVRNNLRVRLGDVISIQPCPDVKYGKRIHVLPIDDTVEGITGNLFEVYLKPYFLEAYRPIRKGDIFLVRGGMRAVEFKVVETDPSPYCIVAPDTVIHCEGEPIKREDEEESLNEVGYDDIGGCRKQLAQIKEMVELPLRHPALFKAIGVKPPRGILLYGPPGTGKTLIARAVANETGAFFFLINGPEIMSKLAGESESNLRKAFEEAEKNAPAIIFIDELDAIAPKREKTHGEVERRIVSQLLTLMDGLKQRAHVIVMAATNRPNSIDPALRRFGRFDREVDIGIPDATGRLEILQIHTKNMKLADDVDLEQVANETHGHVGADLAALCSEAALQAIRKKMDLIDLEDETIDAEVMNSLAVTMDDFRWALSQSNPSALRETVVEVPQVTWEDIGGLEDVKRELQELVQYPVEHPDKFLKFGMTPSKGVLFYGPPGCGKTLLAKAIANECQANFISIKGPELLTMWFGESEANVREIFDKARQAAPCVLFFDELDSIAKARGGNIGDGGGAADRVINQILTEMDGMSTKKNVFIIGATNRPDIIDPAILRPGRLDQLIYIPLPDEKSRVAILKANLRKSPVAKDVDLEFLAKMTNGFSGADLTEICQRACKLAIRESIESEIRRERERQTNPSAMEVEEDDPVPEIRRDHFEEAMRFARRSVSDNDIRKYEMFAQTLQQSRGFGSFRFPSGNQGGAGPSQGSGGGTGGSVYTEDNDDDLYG
PMI activator: phosphomannose isomerase (human) activation; P34949; purified human PMI, coupled resazurin fluorescence, 20 min; stronger effect = higher value; 1 = vehicle control, 0 substrate-free wells; activation factor at 20 µM; hit rate 0.005% among 190,000; AID 1214;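 active = activation factor of 2 or more at 20 µM, relative to plate controls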
PMI act hi M6P: PMI (human) activation, high substrate | P34949 | coupled PMI enzyme assay, resazurin fluorescence, 20 min; stronger effect = higher value; 1 = untreated enzyme, 0 = substrate-free blank | activation factor at 20 µM | hit rate 0.34% among 190,000 | AID 1216;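 active = activation factor of 2 or more at 20 µM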
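Test system: human phosphomannose isomerase with PGI, G6PDH, diaphorase coupling enzymes / Doses: 20 µM compound, 1% DMSO / Times: enzyme reaction with compound 20 min at room temperature / Measured by: Diaphorase-driven resazurin-to-resorufin fluorescence, excitation 544, emission 590 nm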
Redox H2O2 prof: compounds producing H2O2 with reducing agent – biochemical, NIH compound library profiling, artefact control for MLSCN library redox annotation, primary screen | DTT-dependent redox cycling H2O2, phenol red/HRP absorbance; 100% = 100 µM peroxide control, 0% = buffer | activation, % at 10 µM | hit rate 0.03% among 200,000 | AID 878;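 active = activation of at least 50% relative to the plate's high and low controls in the primary single-dose screen; inactive = activation below 50%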;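 also: compound incubated with DTT at 0.8 mM final as the reducing agent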
G6PDH counter: counter-screen for G6PDH assay hits: L. mesenteroides G6PDH inhibition; Purified L. mesenteroides G6PDH, diaphorase/resazurin coupled fluorescence, 45 min; inhibition, % at 5 µM; hit rate 0.12% among 200,000; in the data active = inhibition above about 50%
TbHK1 inh: blocks Trypanosoma brucei hexokinase 1 activity | recombinant TbHK1, G6PDH-coupled NADH A340 | hit rate 0.11% among 220,000 | AID 1430 | inhibition, % at 10 µM;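 active = inhibition of 50% or more in the single-dose primary screen; inactive = inhibition below 50%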
p97 inh conf: human p97 ATPase inhibition, confirmation. inhibition, % at 8 µM. recombinant p97 ATPase, Kinase-Glo ATP luminescence. AID 1517. shares compounds with p97 ATPase inh. hit rate 44% among 760;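 active = percent inhibition of p97 ATPase above a set limit, the primary screen's mean plus 3 SD, cut at about 15% in these data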;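 also: 0% = DMSO wells and 100% = wells lacking p97 protein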
The depositor's hits bear a star.

`CC(C)(CC(=O)O)Cc1nc(-c2ccc(Cl)cc2)no1` gave p97 ATPase inh 18.6*, PMI activator 1, PMI act hi M6P 1, Redox H2O2 prof 0.2, G6PDH counter -1.5, TbHK1 inh 4.9 and p97 inh conf 3.1.
Cc1cc(C)c2nc(NC(=O)c3cc(C)on3)sc2c1 was read as p97 ATPase inh -6.3, PMI activator 1, PMI act hi M6P 1, Redox H2O2 prof 0.0, G6PDH counter 1.0 and TbHK1 inh -12.7.
Screening COCCN1C(=O)c2cc(C(=O)Nc3ccc(C)c(F)c3)ccc2C1Nc1ccc(C)c(F)c1 (stereo not given) returned p97 ATPase inh 8.3, PMI activator 1.2, PMI act hi M6P 1, Redox H2O2 prof 1.0, G6PDH counter 17.7 and TbHK1 inh 0.0.
Screening O=C(N/N=C/c1cccs1)c1cc(-c2cccc3ccccc23)n[nH]1 returned p97 ATPase inh 16.5*, PMI activator 0.9, PMI act hi M6P 0.9, Redox H2O2 prof 0.4, G6PDH counter -64.1, TbHK1 inh -2.6 and p97 inh conf 26.9*.
`Cc1cc(C)c2nc(SCC(=O)NNC(=O)c3ccco3)c(C)cc2c1` gave p97 ATPase inh 15.0*, PMI activator 0.9, PMI act hi M6P 0.9, Redox H2O2 prof -0.9, G6PDH counter 7.8, TbHK1 inh -7.2 and p97 inh conf 16.2*.
For COC(=O)c1sc(-c2cccs2)cc1NC(=O)/C=C/C(=O)O the results were p97 ATPase inh 24.8*, TbHK1 inh -53.0 and p97 inh conf 22.5*.
C=CCN(CC=C)C(=S)Nc1ccc2nsnc2c1 was read as p97 ATPase inh 18.4*, PMI activator 0.8, PMI act hi M6P 0.4, Redox H2O2 prof 1.6, G6PDH counter 33.2, TbHK1 inh -2.0 and p97 inh conf 4.3.
Screening CCOC(=O)C(C)Oc1cccc2c(=O)n(CC(=O)Nc3ccc4c(c3)OCCO4)ccc12 (stereo not given) returned p97 ATPase inh 35.3*, PMI activator 1, PMI act hi M6P 1, Redox H2O2 prof 0.8, G6PDH counter 2.3, TbHK1 inh -13.0 and p97 inh conf 7.8.
COCc1cc(C)nc2sc(C(=O)N3CCN(c4ccccc4)CC3)c(N)c12 was read as p97 ATPase inh 1.8, PMI activator 1, PMI act hi M6P 0.9, Redox H2O2 prof -1.3, G6PDH counter 8.5 and TbHK1 inh -8.1.
`CC(C)C1=Nc2cccc3cccc(c23)N1` gave p97 ATPase inh 9.1, PMI activator 0.9, PMI act hi M6P 1.1, Redox H2O2 prof 17.8, G6PDH counter 12.2 and TbHK1 inh -12.3.
Screening N#C/C(=C/c1ccc(Br)o1)C(N)=S returned p97 ATPase inh 35.1*, TbHK1 inh -48.8 and p97 inh conf 30.2*.
For O=C(COC(=O)c1ccc2c(c1Cl)C(=O)c1ccccc1C2=O)NC1CC1 the results were p97 ATPase inh 24.8*, PMI activator 1.2, PMI act hi M6P 0.8, Redox H2O2 prof -0.3, G6PDH counter 37.7, TbHK1 inh -1.7 and p97 inh conf 21.6*.
For CCOC(=O)c1ccc[n+](C(C)C(=O)c2ccc(-c3ccccc3)cc2)c1 (stereo not given) the results were p97 ATPase inh 3.5, PMI activator 1.2, PMI act hi M6P 1.4, Redox H2O2 prof -0.2, G6PDH counter 13.9 and TbHK1 inh 6.7.
For CCCCN(CC(=O)Nc1c(C)cccc1CC)C(=O)SCC the results were p97 ATPase inh -0.8, PMI activator 1, PMI act hi M6P 1.1, Redox H2O2 prof -0.1, G6PDH counter 3.8 and TbHK1 inh -3.1.
For Cn1ccs/c1=N\S(=O)(=O)c1ccc(F)cc1 the results were p97 ATPase inh 18.3*, PMI activator 1, PMI act hi M6P 1, Redox H2O2 prof 0.0, G6PDH counter 4.6, TbHK1 inh -2.7 and p97 inh conf 1.4.
Screening Cc1ccc(-n2nc(C)c3c2OC(N)=C(C#N)C3c2ccc(F)cc2)cc1 (stereo not given) returned p97 ATPase inh 19.7*, PMI activator 0.9, PMI act hi M6P 0.9, Redox H2O2 prof 2.8, G6PDH counter 1.9, TbHK1 inh -6.0 and p97 inh conf 2.1.
`CC(C(=O)c1ccc(-c2ccccc2)cc1)[n+]1cccc(NC(=O)c2ccccc2)c1` (stereo not given) gave p97 ATPase inh 19.5*, TbHK1 inh -2.0 and p97 inh conf 17.6*.
`CC(=O)N(/N=C1\Sc2ccccc2C1=O)c1ccc(C)cc1C` gave p97 ATPase inh 2.4, PMI activator 0.9, PMI act hi M6P 1, Redox H2O2 prof 0.6, G6PDH counter 0.7 and TbHK1 inh 0.4.
For Cc1c(O)ccc2c(O)c(NC(=O)c3ccc4c(c3)CCC(C)(C)O4)c(=O)oc12 the results were p97 ATPase inh 29.4*, TbHK1 inh -14.5 and p97 inh conf 0.5.
O=C(NN1C(=O)/C(=C/C=C/c2ccco2)SC1=S)c1ccncc1 was read as p97 ATPase inh 40.4*, TbHK1 inh 4.4 and p97 inh conf 10.7.
For COCC(O)CNc1ccccc1 (stereo not given) the results were p97 ATPase inh 6.3, PMI activator 1.1, PMI act hi M6P 1.1, Redox H2O2 prof -0.4, G6PDH counter -7.0 and TbHK1 inh 1.8.
For CN(C)c1cccc(C(=O)N/N=C/c2ccsc2)c1 the results were p97 ATPase inh 3.6, PMI activator 1, PMI act hi M6P 0.9, Redox H2O2 prof 0.7, G6PDH counter 5.3 and TbHK1 inh -5.4.
For S=c1[nH]nc(-c2ccc(Cl)cc2)n1/N=C/C=C/c1ccco1 the results were p97 ATPase inh 15.9*, TbHK1 inh -63.8 and p97 inh conf 7.4.
For Cc1ccc(S(=O)(=O)n2nc(OC(=O)c3ccco3)cc2N)cc1 the results were p97 ATPase inh 1.1, Redox H2O2 prof -0.3 and TbHK1 inh 6.6.
For O=C1NN(c2cccc(Br)c2)C(=O)/C1=C/c1cccs1 the results were p97 ATPase inh 16.8*, TbHK1 inh -39.3 and p97 inh conf 23.0*.
Screening CCc1cccc(NC(=O)C2CCCN(S(=O)(=O)c3c(C)[nH]c(=O)[nH]c3=O)C2)c1 (stereo not given) returned p97 ATPase inh 23.3*, PMI activator 0.9, PMI act hi M6P 1, Redox H2O2 prof -0.1, G6PDH counter 2.3, TbHK1 inh -4.7 and p97 inh conf 8.7.
N/N=C(\Cc1cscn1)c1ccc(O)cc1O was read as p97 ATPase inh 8.1 and TbHK1 inh -13.4.
`NNc1nc2c(-c3ccc(Cl)cc3)nnn2c2ccccc12` gave p97 ATPase inh 2.0, PMI activator 1, PMI act hi M6P 1.1, Redox H2O2 prof -2.4, G6PDH counter -1.1 and TbHK1 inh -10.0.
CCC(C)c1ccccc1NC(=O)COC(=O)c1ccc2[nH]c3c(c2c1)CCCC3 (stereo not given) was read as p97 ATPase inh -3.8, PMI activator 0.9, PMI act hi M6P 0.9, Redox H2O2 prof -0.3, G6PDH counter 16.2 and TbHK1 inh 4.0.
